Values joined by “and” are separate entries in the source; they are usually repeats but may differ in a detail not shown here. Equal values may be shown once.
System: U2OS
Assay: Multiplex assay against U2OS
Assay type: toxicity, cell-based
Details: human
Summary of the method: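 With compound added, live cells were imaged on a CQ1 microscope at 37°C and 5% CO2; staining with Hoechst33342, BioTracker Green Microtubule Cytoskeleton Dye, MitoTracker Red and Annexin V Alexa Fluor 680 had been done at seeding. The CellPathfinder machine-learning gating scheme split cells into Hoechst high-intensity objects or normal cells, normal cells into healthy, pyknosed or fragmented nuclei, and pyknosed cells into mitotic or apoptotic. The tubulin, mitochondrial-mass and membrane-permeability phenotypes are per cents of healthy-nucleus cells.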

[1] = 12 h, 10 µM, compound concentration 10 uM, replicate 1
[2] = 12 h, 10 µM, compound concentration 10 uM, replicate 2
[3] = 24 h, 10 µM, compound concentration 10 uM, replicate 1
[4] = 24 h, 10 µM, compound concentration 10 uM, replicate 2
[5] = 12 h, 1 µM, compound concentration 1 uM, replicate 1
[6] = 12 h, 1 µM, compound concentration 1 uM, replicate 2
[7] = 24 h, 1 µM, compound concentration 1 uM, replicate 1
[8] = 24 h, 1 µM, compound concentration 1 uM, replicate 2
[9] = 48 h, 1 µM, compound concentration 1 uM, replicate 1
[10] = 48 h, 1 µM, compound concentration 1 uM, replicate 2
[11] = 48 h, 10 µM, compound concentration 10 uM, replicate 1
[12] = 48 h, 10 µM, compound concentration 10 uM, replicate 2

## CN1C(=O)c2sccc2N(C)c2nc(Nc3ccc(S(N)(=O)=O)cc3)ncc21
[1]
  Population Apoptotic (%): 30% and 31%
  Population Fragmented Nuclei (%): 5% and 4%
  Population Healthy Nuclei (%): 88% and 84%
  Population Hoechst High Intensity Objects (%): 1%
  Population Membrane Permeable-Phenotype (%): 14% and 7%
  Population Mitochondria Different-Phenotype (%): 17% and 22%
  Population Mitotic Cells (%): 70% and 68%
  Population Normal (%): 98%
  Population Pyknosed Nuclei (%): 5% and 10%
  Population Tubulin-Different-Phenotype (%): 15% and 31%
  Total Cell Count: 144 and 172
[2]
  Population Fragmented Nuclei (%): 6% and 13%
  Population Healthy Nuclei (%): 83% and 78%
  Population Hoechst High Intensity Objects (%): 8% and 19%
  Population Membrane Permeable-Phenotype (%): 19% and 8%
  Population Mitochondria Different-Phenotype (%): 36% and 35%
  Population Mitotic Cells (%): 90% and 66%
  Population Normal (%): 91% and 80%
  Population Pyknosed Nuclei (%): 9% and 7%
  Population Tubulin-Different-Phenotype (%): 18% and 21%
  Total Cell Count: 94 and 98
[3]
  Population Apoptotic (%): 28% and 42%
  Population Fragmented Nuclei (%): 4% and 6%
  Population Healthy Nuclei (%): 92% and 84%
  Population Hoechst High Intensity Objects (%): 0% and 1%
  Population Membrane Permeable-Phenotype (%): 7% and 6%
  Population Mitochondria Different-Phenotype (%): 15% and 44%
  Population Mitotic Cells (%): 71% and 57%
  Population Normal (%): 99% and 98%
  Population Pyknosed Nuclei (%): 2% and 9%
  Population Tubulin-Different-Phenotype (%): 42%
  Total Cell Count: 142 and 237
[4]
  Population Fragmented Nuclei (%): 9% and 12%
  Population Healthy Nuclei (%): 80%
  Population Hoechst High Intensity Objects (%): 8% and 12%
  Population Membrane Permeable-Phenotype (%): 11%
  Population Mitochondria Different-Phenotype (%): 57% and 27%
  Population Mitotic Cells (%): 63% and 100%
  Population Normal (%): 91% and 87%
  Population Pyknosed Nuclei (%): 10% and 3%
  Population Tubulin-Different-Phenotype (%): 17% and 40%
  Total Cell Count: 112 and 90

## O=C1NCN(c2ccccc2)C12CCN(CCCOc1ccc(F)cc1)CC2 [SPIRAMIDE]
[5]
  Population Apoptotic (%): 22%
  Population Fragmented Nuclei (%): 16%
  Population Healthy Nuclei (%): 77%
  Population Hoechst High Intensity Objects (%): 6%
  Population Membrane Permeable-Phenotype (%): 1%
  Population Mitochondria Different-Phenotype (%): 9%
  Population Mitotic Cells (%): 77%
  Population Normal (%): 93%
  Population Pyknosed Nuclei (%): 6%
  Population Tubulin-Different-Phenotype (%): 10%
  Total Cell Count: 210
[6]
  Population Apoptotic (%): 0%
  Population Fragmented Nuclei (%): 10%
  Population Healthy Nuclei (%): 88%
  Population Hoechst High Intensity Objects (%): 7%
  Population Membrane Permeable-Phenotype (%): 0%
  Population Mitochondria Different-Phenotype (%): 10%
  Population Mitotic Cells (%): 100%
  Population Normal (%): 92%
  Population Pyknosed Nuclei (%): 1%
  Population Tubulin-Different-Phenotype (%): 6%
  Total Cell Count: 74
[1]
  Population Apoptotic (%): 36%
  Population Fragmented Nuclei (%): 16%
  Population Healthy Nuclei (%): 51%
  Population Hoechst High Intensity Objects (%): 10%
  Population Membrane Permeable-Phenotype (%): 4%
  Population Mitochondria Different-Phenotype (%): 74%
  Population Mitotic Cells (%): 63%
  Population Normal (%): 90%
  Population Pyknosed Nuclei (%): 31%
  Population Tubulin-Different-Phenotype (%): 50%
  Total Cell Count: 145
[2]
  Population Apoptotic (%): 50%
  Population Fragmented Nuclei (%): 3%
  Population Healthy Nuclei (%): 88%
  Population Hoechst High Intensity Objects (%): 8%
  Population Membrane Permeable-Phenotype (%): 2%
  Population Mitochondria Different-Phenotype (%): 27%
  Population Mitotic Cells (%): 50%
  Population Normal (%): 91%
  Population Pyknosed Nuclei (%): 7%
  Population Tubulin-Different-Phenotype (%): 12%
  Total Cell Count: 91
[7]
  Population Apoptotic (%): 27%
  Population Fragmented Nuclei (%): 8%
  Population Healthy Nuclei (%): 80%
  Population Hoechst High Intensity Objects (%): 7%
  Population Membrane Permeable-Phenotype (%): 0%
  Population Mitochondria Different-Phenotype (%): 5%
  Population Mitotic Cells (%): 72%
  Population Normal (%): 92%
  Population Pyknosed Nuclei (%): 11%
  Total Cell Count: 229
[8]
  Population Apoptotic (%): 0%
  Population Fragmented Nuclei (%): 7%
  Population Healthy Nuclei (%): 89%
  Population Hoechst High Intensity Objects (%): 6%
  Population Membrane Permeable-Phenotype (%): 2%
  Population Mitochondria Different-Phenotype (%): 7%
  Population Mitotic Cells (%): 100%
  Population Normal (%): 93%
  Population Pyknosed Nuclei (%): 3%
  Population Tubulin-Different-Phenotype (%): 7%
  Total Cell Count: 76
[3]
  Population Apoptotic (%): 41%
  Population Fragmented Nuclei (%): 18%
  Population Healthy Nuclei (%): 32%
  Population Hoechst High Intensity Objects (%): 8%
  Population Membrane Permeable-Phenotype (%): 10%
  Population Mitochondria Different-Phenotype (%): 71%
  Population Mitotic Cells (%): 58%
  Population Normal (%): 91%
  Population Pyknosed Nuclei (%): 48%
  Population Tubulin-Different-Phenotype (%): 31%
  Total Cell Count: 173
[4]
  Population Apoptotic (%): 27%
  Population Fragmented Nuclei (%): 3%
  Population Healthy Nuclei (%): 78%
  Population Hoechst High Intensity Objects (%): 6%
  Population Membrane Permeable-Phenotype (%): 2%
  Population Mitochondria Different-Phenotype (%): 21%
  Population Mitotic Cells (%): 72%
  Population Normal (%): 93%
  Population Pyknosed Nuclei (%): 18%
  Population Tubulin-Different-Phenotype (%): 10%
  Total Cell Count: 118
[9]
  Population Apoptotic (%): 25%
  Population Fragmented Nuclei (%): 9%
  Population Healthy Nuclei (%): 85%
  Population Hoechst High Intensity Objects (%): 4%
  Population Membrane Permeable-Phenotype (%): 1%
  Population Mitochondria Different-Phenotype (%): 12%
  Population Mitotic Cells (%): 75%
  Population Normal (%): 95%
  Population Pyknosed Nuclei (%): 4%
  Population Tubulin-Different-Phenotype (%): 8%
  Total Cell Count: 288
[10]
  Population Apoptotic (%): 16%
  Population Fragmented Nuclei (%): 8%
  Population Healthy Nuclei (%): 84%
  Population Hoechst High Intensity Objects (%): 1%
  Population Membrane Permeable-Phenotype (%): 0%
  Population Mitochondria Different-Phenotype (%): 10%
  Population Mitotic Cells (%): 83%
  Population Normal (%): 98%
  Population Pyknosed Nuclei (%): 6%
  Population Tubulin-Different-Phenotype (%): 9%
  Total Cell Count: 106
[11]
  Population Apoptotic (%): 67%
  Population Fragmented Nuclei (%): 32%
  Population Healthy Nuclei (%): 21%
  Population Hoechst High Intensity Objects (%): 12%
  Population Membrane Permeable-Phenotype (%): 12%
  Population Mitochondria Different-Phenotype (%): 58%
  Population Mitotic Cells (%): 32%
  Population Normal (%): 87%
  Population Pyknosed Nuclei (%): 45%
  Population Tubulin-Different-Phenotype (%): 28%
  Total Cell Count: 265
[12]
  Population Apoptotic (%): 16%
  Population Fragmented Nuclei (%): 13%
  Population Healthy Nuclei (%): 78%
  Population Hoechst High Intensity Objects (%): 9%
  Population Membrane Permeable-Phenotype (%): 11%
  Population Mitochondria Different-Phenotype (%): 16%
  Population Mitotic Cells (%): 83%
  Population Normal (%): 90%
  Population Pyknosed Nuclei (%): 7%
  Population Tubulin-Different-Phenotype (%): 18%
  Total Cell Count: 182

From ChEMBL document CHEMBL4689842, “EUbOPEN Chemogenomics Library wave 1” (2021)
